Measurements: ChEMBL document CHEMBL2069191, “Antitrypanosomal and antioxidant properties of 4-hydroxycoumarins derivatives” (2012)
Activity calls are given as the source filed them. No cut-off for these calls is given here.

Experiments:
Format in all cases: functional
[1] = Antioxidant activity against APPH radical assessed as trolox equivalent incubated for 15 mins prior to APPH addition measured every 1 min by 120 mins by fluorescein-based ORAC method
Procedure, shortened: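 Peroxyl-radical scavenging by ORAC-FL. Fluorescein (40 nM final) and compound in methanol (0.3–2 M range, as printed) in 75 mM sodium phosphate buffer pH 7.4. Preincubated 15 min at 37 °C, then AAPH (18 mM final) added. Fluorescence read at ex 485/em 528 nm every 1 min for 120 min. Area under the decay curve calculated, expressed relative to trolox. Means SD.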

Trypanosoma cruzi = experiment: Antitrypanosomal activity against trypomastigote stage of Trypanosoma cruzi Dm28c at 10 umol/L after 24 hrs by MTT assay
Procedure, shortened: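 Parasites at 10⁷ per mL exposed to compound in DMSO ([…] final as printed, DMSO below 0.1% v/v) for 24 h at 37 °C. Nifurtimox served as positive control. Colorimetric read-out of viable parasites by absorbance at 570 nm.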

[2] = Antioxidant activity assessed as inhibition of hydroxyl radical production at 1 mM after 5 mins by ESR spectrophotometry
Procedure, shortened: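 Hydroxyl radical generated in N,N-dimethylformamide with NaOH (3 mM final), DMPO spin trap (30 mM final) and 30% hydrogen peroxide. Compounds at 1 mM final. EPR spectrum recorded after 5 min of reaction, with % scavenging derived from it.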

Row | Compound | Activity [1] [equiv] | Activity (Trypanosoma cruzi) | inhibition [2] [%]
1 | O=c1c(O)c(-c2ccc(O)c(O)c2)oc2cc(O)cc(O)c12 | 7.28 | – | –
2 | O=c1oc2ccccc2c(O)c1-c1ccc(Cl)cc1 | 3.9 | 30.7% | 31.3
3 | O=c1oc2ccc(Cl)cc2c(O)c1-c1cccc(O)c1 | 7.7 | inactive | 100
4 | CC1CS(=O)(=O)CCN1/N=C/c1ccc([N+](=O)[O-])o1 (centres undefined) [NIFURTIMOX] | – | 52.5% | –
5 | O=c1cc(O)c2ccccc2o1 | 4.2 | inactive | 61.9
6 | Cc1ccc(-c2c(O)c3ccccc3oc2=O)cc1 | 6.5 | 16.7% | 34.6
7 | O=c1oc2ccccc2c(O)c1-c1cccc(O)c1 | 4.9 | 3.9% | 40.2
8 | O=c1oc2ccccc2c(O)c1-c1ccccc1 | 4.4 | 21.1% | 45.1
9 | Oc1cc(O)c2c(c1)OC(c1ccc(O)c(O)c1)C(O)C2 (centres undefined) | 6.76 | – | –
10 | COc1ccc(-c2c(O)c3ccccc3oc2=O)cc1 | 5.7 | 1.6% | 46.3
